Data published in ChEMBL document CHEMBL1144458, “Aminothiazole inhibitors of HCV RNA polymerase” (Bioorg Med Chem Lett, 2005).

System: not listed separately
Assay: Clearance rate from human hepatocytes
Format: ADME, Liver, Hepatocyte
Settings: not given
O=C(O)c1cnc(N(C(=O)c2ccc(OCc3cccc(C(F)(F)F)c3)cc2)C2CCCCC2)s1 showed a CL of 5 lL/min/million.

System: not listed separately
Assay: Permeability determined in Caco-2 experiment
Format: ADME
Settings: human, read-out: Permeability
Molecule O=C(O)c1cnc(N(C(=O)c2ccc(OCc3cccc(C(F)(F)F)c3)cc2)C2CCCCC2)s1 has a Papp of 14.7 ×10⁻⁶ cm/s.

Target: Cytochrome P450 2D6 (Homo sapiens, UniProt P10635)
Sequence (P10635 whole entry): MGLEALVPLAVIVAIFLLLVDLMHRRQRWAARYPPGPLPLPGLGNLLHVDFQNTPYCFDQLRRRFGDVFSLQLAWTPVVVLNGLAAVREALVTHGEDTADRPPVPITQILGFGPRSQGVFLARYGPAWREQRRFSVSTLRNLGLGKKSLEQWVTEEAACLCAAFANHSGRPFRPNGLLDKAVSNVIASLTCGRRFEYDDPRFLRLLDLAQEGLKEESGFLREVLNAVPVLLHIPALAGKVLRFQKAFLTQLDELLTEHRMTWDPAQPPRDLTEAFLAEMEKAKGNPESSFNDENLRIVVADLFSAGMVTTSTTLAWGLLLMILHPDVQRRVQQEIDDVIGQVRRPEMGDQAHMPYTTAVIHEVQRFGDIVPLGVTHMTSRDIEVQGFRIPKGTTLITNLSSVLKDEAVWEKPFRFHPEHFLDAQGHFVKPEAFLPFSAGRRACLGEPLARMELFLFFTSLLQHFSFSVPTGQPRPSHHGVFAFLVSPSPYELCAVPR
Assay: Inhibitory concentration against Cytochrome P450 2D6
Format: ADME
Settings: not given
O=C(O)c1cnc(N(C(=O)c2ccc(OCc3cccc(C(F)(F)F)c3)cc2)C2CCCCC2)s1 showed an IC50 of over 30 µM.

Target: RNA-directed RNA polymerase (Hepacivirus hominis, UniProt O39930)
Sequence (O39930 whole entry): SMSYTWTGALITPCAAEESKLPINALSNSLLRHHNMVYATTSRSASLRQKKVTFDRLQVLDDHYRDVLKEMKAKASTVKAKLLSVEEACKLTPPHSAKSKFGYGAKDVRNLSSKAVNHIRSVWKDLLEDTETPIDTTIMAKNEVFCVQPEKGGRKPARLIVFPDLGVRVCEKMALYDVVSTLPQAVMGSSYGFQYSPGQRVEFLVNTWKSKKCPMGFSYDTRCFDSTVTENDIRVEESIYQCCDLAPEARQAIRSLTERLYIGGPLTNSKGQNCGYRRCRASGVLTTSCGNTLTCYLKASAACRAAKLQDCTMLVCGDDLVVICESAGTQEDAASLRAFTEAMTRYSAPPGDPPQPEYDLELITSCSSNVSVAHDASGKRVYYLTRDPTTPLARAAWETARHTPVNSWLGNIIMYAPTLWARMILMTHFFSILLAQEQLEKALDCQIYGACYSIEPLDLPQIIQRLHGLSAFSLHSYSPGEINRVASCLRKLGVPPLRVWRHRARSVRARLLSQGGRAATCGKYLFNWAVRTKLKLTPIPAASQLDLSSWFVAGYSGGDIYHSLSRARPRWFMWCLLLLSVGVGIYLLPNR
Assay: Inhibitory concentration against RNA dependent RNA polymerase nonstructural protein 5B of hepatitis C virus
Settings: not given
Summary of the method: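 HCV NS5B D55 construct (6 nM), scintillation proximity assay: biotinylated oligoG12/polyC template-primer with GTP plus [3H]-GTP, in 20 mM HEPES pH 7.3, 7.5 mM DTT, 10 mM MgCl2, 60 mM NaCl, BSA, and RNasin, for 50 min at room temperature. Stopped with streptavidin SPA beads plus 100 mM EDTA; incorporated label counted. IC50 from single experiments over 11 serial 2-fold dilutions.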
COc1ccccc1COc1ccc(C(=O)N(c2ncc(C(=O)O)s2)C2CCCCC2)cc1 gave an IC50 of 8.5 µM. Molecule O=C(O)c1cnc(N(C(=O)c2ccc(OCc3cccc(F)c3)cc2)C2CCCCC2)s1 has an IC50 of 6.5 µM. COc1ccccc1Oc1ccc(C(=O)N(c2ncc(C(=O)O)s2)C2CCCCC2)cc1 gave an IC50 of 8.5 µM. Work on O=C(O)c1cnc(N(C(=O)c2ccc(Oc3cccc(C(F)(F)F)c3)cc2)C2CCCCC2)s1 yielded an IC50 of 4.4 µM. O=C(O)c1cnc(N(C(=O)c2ccc(Oc3ccccc3)cc2)C2CCSCC2)s1 gave an IC50 of 13 µM. Molecule O=C(O)c1cnc(N(C(=O)c2ccc(OCc3ccccn3)cc2)C2CCCCC2)s1 has an IC50 of 15 µM. CC(C)N(C(=O)c1ccc(Oc2ccccc2)cc1)c1ncc(C(=O)O)s1 showed an IC50 of over 50 µM. O=C(O)c1cnc(N(C(=O)c2ccc(Oc3cccc(Cl)c3)cc2)C2CCCCC2)s1 gave an IC50 of 2.8 µM. COc1cccc(Oc2ccc(C(=O)N(c3ncc(C(=O)O)s3)C3CCCCC3)cc2)c1 gave an IC50 of 3.1 µM. O=C(O)c1cnc(N(C(=O)c2ccc(Oc3ccc(Cl)cc3)cc2)C2CCCCC2)s1 gave an IC50 of 4.2 µM. O=C(O)c1csc(N(C(=O)c2ccc(Oc3ccccc3)cc2)C2CCCCC2)n1 showed an IC50 of 10 µM. For O=C(O)c1cnc(N(C(=O)c2ccc(Oc3ccccc3)cc2)C2CCS(=O)(=O)CC2)s1, the IC50 was over 50 µM. Work on O=C(Nc1nc(C(=O)O)cs1)c1ccc(Oc2ccccc2)cc1 yielded an IC50 of over 50 µM. O=C(O)c1cnc(N(C(=O)c2ccc(OCc3ccc(F)cc3)cc2)C2CCCCC2)s1 gave an IC50 of 3.9 µM. CC(C)N(C(=O)c1ccc(Oc2ccccc2)cc1)c1nc(C(=O)O)cs1 gave an IC50 of over 50 µM. In the case of O=C(O)c1cnc(N(C(=O)c2ccc(OCc3cccc(C(F)(F)F)c3)cc2)C2CCCCC2)s1, the IC50 is reported as 1.4 µM. Work on O=C(Nc1ncc(C(=O)O)s1)c1ccc(Oc2ccccc2)cc1 yielded an IC50 of over 50 µM. For O=C(O)c1cnc(N(C(=O)c2ccc(OCc3ccccc3F)cc2)C2CCCCC2)s1, the IC50 was 4 µM. For O=C(O)c1cnc(N(C(=O)c2ccc(Oc3ccc(Cl)c(Cl)c3)cc2)C2CCCCC2)s1, the IC50 was 2.6 µM. Molecule O=C(O)c1cnc(N(C(=O)c2ccc(OCc3cccs3)cc2)C2CCCCC2)s1 has an IC50 of 7 µM. Work on O=C(O)c1cnc(N(C(=O)c2ccc(OCc3ccccc3)cc2)C2CCCCC2)s1 yielded an IC50 of 6.5 µM. Work on COc1ccc(Oc2ccc(C(=O)N(c3ncc(C(=O)O)s3)C3CCCCC3)cc2)cc1OC yielded an IC50 of 3.5 µM. O=C(O)c1cnc(N(C(=O)c2ccc(OC3CCCCC3)cc2)C2CCCCC2)s1 showed an IC50 of 5.5 µM. Work on O=C(O)c1cnc(N(C(=O)c2ccc(OCc3ccccc3C(F)(F)F)cc2)C2CCCCC2)s1 yielded an IC50 of 5.1 µM. In the case of COc1cccc(COc2ccc(C(=O)N(c3ncc(C(=O)O)s3)C3CCCCC3)cc2)c1, the IC50 is reported as 3.2 µM. Molecule O=C(O)c1cnc(N(C(=O)c2ccc(Oc3ccccc3)cc2)C2CCCCC2)s1 has an IC50 of 7 µM. Work on O=C(O)c1cnc(N(C(=O)c2ccc(Oc3cccc(OC(F)(F)F)c3)cc2)C2CCCCC2)s1 yielded an IC50 of 5.2 µM. Molecule C[C@@H]1C[C@@H](N(C(=O)c2ccc(Oc3ccccc3)cc2)c2ncc(C(=O)O)s2)CC(C)(C)C1 (single isomer, unassigned) has an IC50 of 6 µM. With C[C@@H]1C[C@@H](N(C(=O)c2ccc(Oc3ccccc3)cc2)c2nc(C(=O)O)cs2)CC(C)(C)C1 (single isomer, unassigned) the IC50 was 5.5 µM. In the case of C[C@H]1CCCC[C@@H]1N(C(=O)c1ccc(Oc2ccccc2)cc1)c1ncc(C(=O)O)s1 (single isomer, unassigned; cis), the IC50 is reported as 6.1 µM. Work on C[C@H]1CCCC[C@@H]1N(C(=O)c1ccc(Oc2ccccc2)cc1)c1ncc(C(=O)O)s1 (single isomer, unassigned; trans) yielded an IC50 of 9.4 µM. CC(C)(C)[C@H]1CC[C@H](N(C(=O)c2ccc(Oc3ccccc3)cc2)c2ncc(C(=O)O)s2)CC1 (stereo in doubt; cis) gave an IC50 of 3.4 µM. Molecule C[C@H]1CC[C@H](N(C(=O)c2ccc(Oc3ccccc3)cc2)c2ncc(C(=O)O)s2)CC1 (stereo in doubt; cis) has an IC50 of 6.6 µM. With CC(C)(C)[C@H]1CC[C@@H](N(C(=O)c2ccc(Oc3ccccc3)cc2)c2nc(C(=O)O)cs2)CC1 (stereo in doubt; cis) the IC50 was 2.8 µM. For C[C@@H]1CCCC[C@H]1N(C(=O)c1ccc(Oc2ccccc2)cc1)c1nc(C(=O)O)cs1 (stereo in doubt; cis), the IC50 was 7.6 µM. In the case of C[C@H]1CC[C@@H](N(C(=O)c2ccc(Oc3ccccc3)cc2)c2nc(C(=O)O)cs2)CC1 (stereo in doubt; cis), the IC50 is reported as 5.7 µM. CC(C)(C)[C@H]1CC[C@H](N(C(=O)c2ccc(Oc3ccccc3)cc2)c2ncc(C(=O)O)s2)CC1 (stereo in doubt; trans) gave an IC50 of 6 µM. With C[C@H]1CC[C@H](N(C(=O)c2ccc(Oc3ccccc3)cc2)c2ncc(C(=O)O)s2)CC1 (stereo in doubt; trans) the IC50 was 5 µM. CC(C)(C)[C@H]1CC[C@@H](N(C(=O)c2ccc(Oc3ccccc3)cc2)c2nc(C(=O)O)cs2)CC1 (stereo in doubt; trans) showed an IC50 of 4.7 µM. C[C@@H]1CCCC[C@H]1N(C(=O)c1ccc(Oc2ccccc2)cc1)c1nc(C(=O)O)cs1 (stereo in doubt; trans) showed an IC50 of 11 µM. Molecule C[C@H]1CC[C@@H](N(C(=O)c2ccc(Oc3ccccc3)cc2)c2nc(C(=O)O)cs2)CC1 (stereo in doubt; trans) has an IC50 of 5.4 µM.

Target: Cytochrome P450 3A4 (Homo sapiens, UniProt P08684)
Sequence (P08684 whole entry): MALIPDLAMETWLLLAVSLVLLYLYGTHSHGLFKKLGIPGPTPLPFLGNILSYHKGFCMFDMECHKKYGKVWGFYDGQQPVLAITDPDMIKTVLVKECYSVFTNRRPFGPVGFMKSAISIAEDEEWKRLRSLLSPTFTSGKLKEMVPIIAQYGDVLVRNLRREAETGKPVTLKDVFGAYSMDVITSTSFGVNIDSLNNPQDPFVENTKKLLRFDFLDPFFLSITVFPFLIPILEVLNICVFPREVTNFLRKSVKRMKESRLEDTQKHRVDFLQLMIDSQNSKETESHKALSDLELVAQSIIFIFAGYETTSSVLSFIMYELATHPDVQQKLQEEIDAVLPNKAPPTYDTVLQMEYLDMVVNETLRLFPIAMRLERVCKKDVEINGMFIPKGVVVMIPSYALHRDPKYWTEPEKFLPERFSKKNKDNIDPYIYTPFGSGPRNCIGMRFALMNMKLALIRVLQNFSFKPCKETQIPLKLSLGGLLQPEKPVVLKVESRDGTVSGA
Assay: Inhibitory concentration against Cytochrome P450 3A4
Format: ADME
Settings: not given
Molecule O=C(O)c1cnc(N(C(=O)c2ccc(OCc3cccc(C(F)(F)F)c3)cc2)C2CCCCC2)s1 has an IC50 of over 30 µM.
